In the library only some 3.2% were active in any assay of this set; here they are far more common.
MEKK2mut PB1 HTS – signal of MEK5 binding to mutant human MEKK2 PB1 domain | bead flow cytometry, Alexa488-MEK5 binding to MEKK2 mutant | percent response, % at 10 µM | actives 0.35% (n = 290,000) | AID 1530; in the data active = percent response above about 24%, passing the limit was not always enough
MEKK3 PB1 HTS – raises or lowers MEK5 binding to the human MEKK3 PB1 domain; Q99759; bead-based flow cytometry, Alexa488-MEK5 binding to MEKK3; actives lie on both sides; 0 = blocked by unlabeled MEK5, 100 = vehicle; binding response (% of control), % at 10 µM; actives 1.4% (n = 290,000); AID 1529;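 active = binding response more than 3 SD above or below the average of its plate-row segment, actives on both sides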;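 also: Alexa488 bead fluorescence after subtracting the streptavidin-only scavenger bead signal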
MEKK2wt PB1 HTS – raises or lowers MEK5 binding to wildtype human MEKK2 PB1 domain; Q9Y2U5; bead flow cytometry, Alexa488-MEK5 binding to MEKK2 WT; actives lie on both sides; binding response (% of control), % at 10 µM; actives 1.1% (n = 290,000); in the data active = binding response below about 67% or above about 130%
DSG3 Ab inh – human desmoglein-3 autoantibody binding inhibition | P32926 | actives 0.48% (n = 310,000) | DSG3-coupled beads, scFv-anti-DSG3-GFP binding, flow cytometry; stronger effect = lower value | binding (percent of control), % at 10 µM | AID 588358;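 active = binding more than 3 SD below its plate's average and above zero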;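 also: hits lower antibody fragment binding to DSG3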
UBC13 inh – inhibitors of human UBC13 polyubiquitin chain formation | TR-FRET | inhibition, % at 20 µM | actives 0.47% (n = 330,000) | P61088; in the data active = inhibition above about 45%, passing the limit was not always enough
Apaf-1 inh – inhibitors of human Apaf-1 apoptosome. reconstituted apoptosome caspase-3 activity, DEVD-Rh110 fluorescence. inhibition, % at 20 µM. actives 0.71% (n = 330,000). AID 489030; active = inhibition of at least 40% at 20 µM;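 also: plate controls were DMSO wells for no effect and DEVD-CHO caspase inhibitor wells for full effect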
Target sequence (O14727 whole entry, looked up): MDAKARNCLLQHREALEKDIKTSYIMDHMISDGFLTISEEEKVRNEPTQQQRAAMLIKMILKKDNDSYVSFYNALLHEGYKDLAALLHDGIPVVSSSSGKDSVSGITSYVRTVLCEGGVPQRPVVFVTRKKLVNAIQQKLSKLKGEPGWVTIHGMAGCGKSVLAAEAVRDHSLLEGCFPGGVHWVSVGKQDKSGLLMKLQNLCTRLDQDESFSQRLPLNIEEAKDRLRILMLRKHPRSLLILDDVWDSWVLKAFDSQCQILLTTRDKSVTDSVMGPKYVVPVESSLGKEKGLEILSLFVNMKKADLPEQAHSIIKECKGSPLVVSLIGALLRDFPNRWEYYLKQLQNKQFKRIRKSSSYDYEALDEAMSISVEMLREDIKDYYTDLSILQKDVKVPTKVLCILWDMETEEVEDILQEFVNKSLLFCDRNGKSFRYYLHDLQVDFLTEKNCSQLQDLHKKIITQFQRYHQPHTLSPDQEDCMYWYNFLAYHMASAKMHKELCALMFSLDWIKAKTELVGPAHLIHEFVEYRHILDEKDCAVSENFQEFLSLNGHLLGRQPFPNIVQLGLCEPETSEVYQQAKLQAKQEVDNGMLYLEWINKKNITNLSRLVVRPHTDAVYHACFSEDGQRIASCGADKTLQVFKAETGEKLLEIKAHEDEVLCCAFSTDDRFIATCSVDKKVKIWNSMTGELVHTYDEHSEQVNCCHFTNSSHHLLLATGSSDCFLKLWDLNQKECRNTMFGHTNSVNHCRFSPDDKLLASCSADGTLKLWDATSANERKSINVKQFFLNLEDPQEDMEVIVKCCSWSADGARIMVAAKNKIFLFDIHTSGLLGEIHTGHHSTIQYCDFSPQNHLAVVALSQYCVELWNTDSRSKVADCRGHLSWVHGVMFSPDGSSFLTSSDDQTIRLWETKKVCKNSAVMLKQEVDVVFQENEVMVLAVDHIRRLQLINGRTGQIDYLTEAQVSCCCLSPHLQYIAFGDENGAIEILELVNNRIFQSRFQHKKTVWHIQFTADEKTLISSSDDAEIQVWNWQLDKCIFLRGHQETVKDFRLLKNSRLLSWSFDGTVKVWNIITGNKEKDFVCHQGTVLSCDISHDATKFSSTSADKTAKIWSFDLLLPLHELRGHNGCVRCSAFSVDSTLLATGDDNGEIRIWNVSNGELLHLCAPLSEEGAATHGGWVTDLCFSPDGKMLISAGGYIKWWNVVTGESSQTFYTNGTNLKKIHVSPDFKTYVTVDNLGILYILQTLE
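detection = Rh110 fluorescence intensity | test system = biochemical Apaf-1 apoptosome reconstitution | also added = cytochrome c and DEVD-Rh110 substrate | schedule = 30 min plus 50 min, RT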
MEKK2wt confirm – raises or lowers MEK5 binding to wildtype human MEKK2, retest; shares compounds with MEKK3 PB1 HTS; bead flow cytometry, Alexa488-MEK5 binding to MEKK2 WT; actives lie on both sides; binding response (% of control), % at 10 µM; actives 2.4% (n = 5,900); in the data active = binding response below about 16% or above about 210%; inactive = in between
MEKK2mut-MEK5 – signal of MEK5 binding to mutant human MEKK2, retest. shares compounds with MEKK3 PB1 HTS. percent response, % at 10 µM. bead flow cytometry, Alexa488-MEK5 binding to MEKK2 mutant. actives 2% (n = 5,900); in the data active = percent response mostly above about 71%, no sharp cut-off; inactive = mostly below about 38%;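 also: higher means compound restores mutant binding toward wildtype level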
MEKK3-MEK5 inh – MEKK3-MEK5 PB1 inhibition, single concentration confirmation; bead flow cytometry, Alexa488-MEK5 binding to MEKK3; stronger effect = lower value; binding response (% of control), % at 10 µM; actives 1.8% (n = 5,900); shares compounds with MEKK3 PB1 HTS;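 active = binding response below 72% of control, or above a set upper limit, though filed actives all read lower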;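 also: 100% = DMSO only wells and 0% = binding blocked by excess unlabeled MEK5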
The depositor's hits bear a star; . = not tested or not shown; [ ] = another dose, or the depositor's remark.

SMILES | MEKK2mut PB1 HTS | MEKK3 PB1 HTS | MEKK2wt PB1 HTS | DSG3 Ab inh | UBC13 inh | Apaf-1 inh | MEKK2wt confirm | MEKK2mut-MEK5 | MEKK3-MEK5 inh
Cc1cccc(C)c1NC(=S)N(C)CCc1ccccn1 | 0 | 129* | 103 | 111 | 0 | -5 | 105 | 1 | 101
CCc1nnc(NC(=O)CN2C(=O)/C(=C/c3cc(OC)c(OC)c(OC)c3)SC2=S)s1 | 1 | 159* | 95 | 97 | -16 | 9 | 88 | -5 | 100
O=C(Nc1ccc(S(=O)(=O)Nc2ncccn2)cc1)c1cccc([N+](=O)[O-])c1 | . | . | . | 98 | . | . | . | . | .
Cc1ccc(C(=O)N/C(=C\c2ccc(-c3ccc(Br)cc3)o2)C(=O)NCCCN(C)C)cc1 | 37 | 106 | 187* | 110 | 72* | 18 | 181 | 38 | 104
CCN(CC)CCCN(C(=O)c1ccco1)c1nc(-c2ccc(Cl)cc2)cs1 | 39* | 108 | 169* | 110 | 16 | 26 | 158 | 29 | 108
C=C(C)Cn1c(SCC#N)nc2ccccc2c1=O | -10 | 82*[inhibitor] | 92 | 103 | -1 | -4 | 101 | -1 | 104
CCCCC(C(=O)NC(C)(C)C)N(Cc1ccccc1Cl)C(=O)c1snc(C(N)=O)c1N (stereo not drawn) | -4 | 95 | 91 | 109 | 34 | 23 | . | . | .
Cc1ccc(C2(SCC(N)C(=O)O)c3ccccc3-c3ccccc32)cc1 (stereo not drawn) | . | . | . | 103 | . | . | . | . | .
Cc1cc(C)nc(SCc2cc(=O)c(OC(=O)c3ccc(Br)o3)co2)n1 | 1 | 128* | 109 | 118 | 5 | 1 | 100 | -8 | 99
Cc1ccc(-c2nc(C(=O)NCCCN3CCOCC3)cc3c2[nH]c2ccccc23)cc1 | 21 | 101 | 142* | 110 | 33 | 38 | 156 | 41 | 108
NS(=O)(=O)c1ccc(NC(=O)/C(=C/c2ccncc2)NC(=O)c2ccccc2)cc1 | -1 | 99 | 100 | 102 | -4 | -5 | . | . | .
CCOc1ccc(C(=O)Nc2ccc(N3CCN(C)CC3)cc2)cc1Br | 24* | 100 | 129 | . | 27 | 5 | 120 | 13 | 103
CC(=O)c1ccc(Oc2ccc(C(C)=O)cc2)cc1 | 2 | 104 | 104 | . | 2 | 6 | . | . | .
CCc1cccc2c(C(=O)COC(=O)c3cccc(S(=O)(=O)N(C)C4CCCCC4)c3)c[nH]c12 | 2 | 132* | 100 | 100 | 0 | 11 | 116 | 6 | 96
Cc1cc(C)c(S(=O)(=O)Nc2ccccc2)c(C)c1 | . | . | . | 90 | . | . | . | . | .
CC(=O)c1ccc(S(=O)(=O)N2CCN(c3nn(C)c(=O)n(C)c3=O)CC2)cc1 | . | . | . | 106 | 3 | -2 | . | . | .
CCN(CC)c1ccc(/C=N/NC(=O)CN2CCCc3ccccc32)cc1 | -1 | 139* | 101 | 101 | 2 | 24 | 96 | -6 | 100
O=C(CSc1nnc(Cn2cnc3ccccc32)o1)Nc1cccc2ccccc12 | -15 | 13*[inhibitor] | 19*[inhibitor] | 106 | -6 | -3 | 99 | 4 | 104
CCCCn1c(SCC(=O)Nc2nc(C)cs2)nnc1-c1cccnc1 | -41 | 1.0*[inhibitor] | 1.0*[inhibitor] | 102 | 1 | -7 | 110 | 14 | 107
Cc1ccc(S(=O)(=O)Oc2cccc(/C=N/n3cnnc3)c2)cc1 | -1 | 102 | 101 | 102 | 3 | -2 | . | . | .
Cc1ccc(Cl)c(OC(=O)c2ccc(N3CCOCC3)c([N+](=O)[O-])c2)c1 | 1 | 137* | 109 | 98 | 9 | 2 | 99 | -2 | 104
COc1cc(CCCN2CCNC[C@@H]2c2ccccc2)cc(OC)c1OC | . | . | . | 104 | 9 | 2 | . | . | .
COc1ccc(-c2nonc2NC(=O)c2ccco2)cc1OC | 0 | 102 | 101 | 102 | -14 | 5 | . | . | .
COc1ccc(-c2csc(NC(=O)CS(=O)(=O)c3ccccc3)n2)cc1 | . | . | . | 99 | 0 | 13 | . | . | .
O=C1c2ccccc2C(=O)c2c(O)c(O)cc(O)c21 | . | . | . | 90 | -6 | 15 | . | . | .
SMILES | MEKK2mut PB1 HTS | MEKK3 PB1 HTS | MEKK2wt PB1 HTS | DSG3 Ab inh | UBC13 inh | Apaf-1 inh | MEKK2wt confirm | MEKK2mut-MEK5 | MEKK3-MEK5 inh
CC(=O)c1c(C)n([O-])c2cc(F)c(F)cc2[n+]1=O | -28 | 71*[inhibitor] | -12* | 121 | -1 | 1 | 100 | 2 | 100
CCOC(=O)N=Nc1c(O)n(CC(=O)OC)c2ccccc12 | 1 | 100 | 95 | 83 | 3 | -4 | . | . | .
CCOC(=O)c1c(NC(=O)CNCC(O)CO)sc(C)c1C (stereo not drawn) | 0 | 101 | 101 | 122 | 2 | 5 | . | . | .
O=C(COC(=O)CCNS(=O)(=O)c1ccc2c(c1)OCCO2)NC1CCCc2ccccc21 (stereo not drawn) | 4 | 124* | 115 | . | 4 | 9 | 100 | -2 | 100
OCCOc1ccc(CN2CCN(CCCc3ccccc3)C(CCO)C2)cc1 (stereo not drawn) | 3 | 111 | 115 | 109 | -11 | 8 | . | . | .
CC(C)CNC(=O)COC(=O)CNC(=O)c1cc(Cl)cc([N+](=O)[O-])c1 | 0 | 149* | 105 | 115 | -3 | -1 | 104 | 9 | 109
COc1nc(NCCO)nc(Nc2ccccc2F)n1 | 8 | 105 | 107 | 98 | 1 | -5 | . | . | .
O=C(Nc1cccc(F)c1)C1CCN(C(=O)c2ccc(Cl)cc2)CC1 | 1 | 145* | 105 | 102 | 10 | -5 | 99 | -6 | 97
Cn1c(C(=O)N2CCN(c3ccc([N+](=O)[O-])cc3)CC2)cc2c(=O)[nH]c3ccccc3c21 | . | . | . | 72* | . | . | . | . | .
Cc1ccc(SCC(=O)NCC2CCCO2)cc1 (stereo not drawn) | -10 | 96 | 94 | 106 | 2 | -11 | . | . | .
CCOc1ccc(-n2c(SCc3ccc([N+](=O)[O-])cc3)nnc2-c2ccc(OC)cc2)cc1 | 0 | 143* | 102 | . | -4 | -304 | 99 | -2 | 103
Cc1ccc(OCCOc2ccc(Cl)cc2Cl)c([N+](=O)[O-])n1 | 13 | 105 | 165* | 111 | 20 | 9 | 103 | 3 | 102
